In PMC2804273 (Journal of Medicinal Chemistry, 2009):

System: BSF T. brucei brucei strain Lister 427
Experiment: Alamar blue viability test, cytotoxicity against cultured parasites
Format: cell-based, Trypanosoma brucei brucei
Conditions: ED50 determined in the presence of sub-ED50 MTX (0.5-2.5 μM)
Summary of the method: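 Bloodstream-form T. brucei brucei Lister 427, grown at 37 °C and 5% CO2 in HMI-9 with 10% fetal calf serum, high folate left unreduced, and neomycin pressure to keep T7 polymerase and tetracycline repressor. […] Values are mean ± std dev (n = 4). Synergy was judged by comparing the area under the slope with half the product of the two ED50 values.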

| SMILES | Interaction in combination with MTX (synergy) |
| --- | --- |
| CCc1nc(N)nc(N)c1-c1ccc(Cl)cc1 [PYR, pyrimethamine] | does not act synergistically |
| N#Cc1c(-c2ccc3c(c2)OCO3)[nH]c2nc(N)[nH]c(=O)c12 [compound 13] | acts synergistically |
